The structures appear in SMILES notation. Calls of active or inactive are those of the source. The rule behind the calls is not given here.

We go through five compounds from ChEMBL document CHEMBL4152197, “Proteolysis Targeting Chimeras (PROTACs) of Anaplastic Lymphoma Kinase (ALK)” (Eur J Med Chem, 2018).

Data set [1] deals with T1, ALK tyrosine kinase receptor (Homo sapiens, UniProt Q9UM73). The experiment in a line: Binding affinity to wild-type human partial length ALK (I1088 to E1409 residues) expressed in mammalian expression system by KINOMEscan assay.
Data set [2] concerns SU-DHL-1. The data set can be described thus: Growth inhibition of human SU-DHL1 cells after 3 days by luminescence-based CellTiter-Glo assay. Type of data set: functional, cell-based. (Cellular ATP, detected with luciferase, serves as a proxy for viable cell number.)
The next data set relates to NCI-H2228. The data set can be described thus: Growth inhibition of human NCI-H2228 cells after 3 days by luminescence-based CellTiter-Glo assay. In kind it is functional, cell-based. Particulars: for IC50: NCI-H2228, 72 h.
For data set [3], the target named is T1, ALK tyrosine kinase receptor. The experiment in a line: Inhibition of ALK autophosphorylation at Y1507 residue in human SU-DHL1 cells after 16 hrs by Western blot analysis. Type of data set: cell-based. The method in brief: (§1)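 SU-DHL-1 or NCI-H2228 cells, grown in RPMI-1640 with 10% FBS at 37 °C under 5% CO₂, were exposed to DMSO or serial dilutions of compound (up to 100 nM) for 16 h. Cells were lysed in Laemmli buffer and run on SDS-PAGE/PVDF immunoblots probed for ALK, p-ALK Y1507, STAT3, p-STAT3 Y705 and GAPDH. Band levels were normalized to GAPDH. DC50 was taken from a variable-slope fit, triplicate independent experiments, mean ± SEM.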
A general note: Immunoblotting shows a protein as a band on a membrane.

For data set [4] the target is unchanged. The experiment in a line: Inhibition of ALK autophosphorylation at Y1507 residue in human NCI-H2228 cells after 16 hrs by Western blot analysis. In kind it is cell-based. A digest of the protocol:
as §1

For data set [5], the target named is T2, Protein cereblon/ALK tyrosine kinase receptor/Echinoderm microtubule-associated protein-like 4 (Homo sapiens) (UniProt Q9UM73+Q9HC35+Q96SW2). The data set can be described thus: Induction of CRL4/CRBN ubiquitin ligase-mediated EML4-ALK fusion protein degradation in human NCI-H2228 cells assessed as reduction in STAT3 phosphorylation at Y705 residue after 16 hrs by Western blot analysis. Type of data set: cell-based. The method in brief: as §1

The target in data set [6] is T3, Protein cereblon/ALK tyrosine kinase receptor/Nucleophosmin (Homo sapiens) (UniProt Q9UM73+P06748+Q96SW2). The data set can be described thus: Induction of CRL4/CRBN ubiquitin ligase-mediated NPM-ALK fusion protein degradation in human SU-DHL1 cells assessed as reduction in NPM-ALK fusion protein levels at 100 nM after 16 hrs by Western blot analysis. Also on record: scale not given: the % may be the effect or the level left. Type of data set: cell-based. The method in brief: as §1

Data set [7] concerns the target T1, ALK tyrosine kinase receptor. The experiment in a line: Inhibition of ALK autophosphorylation at Y1507 residue in human SU-DHL1 cells at 100 nM after 16 hrs by Western blot analysis. In kind it is cell-based. A digest of the protocol:
as §1

Data set [8] shares this target. The experiment in a line: Inhibition of ALK in human SU-DHL1 cells assessed as reduction in STAT3 phosphorylation at Y705 residue at 100 nM after 16 hrs by Western blot analysis. Type of data set: cell-based. A digest of the protocol:
as §1

Data set [9] has as its system SU-DHL-1. The experiment in a line: Toxicity against human SU-DHL1 cells assessed as cell death over 100 nM after 3 days by luminescence-based CellTiter-Glo assay. The note with it: su-dhl-1, 72 h.
Data set [10] concerns the target T2, Protein cereblon/ALK tyrosine kinase receptor/Echinoderm microtubule-associated protein-like 4 (Homo sapiens). The data set can be described thus: Induction of CRL4/CRBN ubiquitin ligase-mediated EML4-ALK fusion protein degradation in human NCI-H2228 cells assessed as reduction in EML4-ALK fusion protein levels at 60 nM after 8 to 24 hrs hrs by Western blot analysis. In kind it is cell-based. A digest of the protocol:
(§2)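 Time course by immunoblot. SU-DHL-1 (30 nM) or NCI-H2228 (60 nM) cells in RPMI-1640 with 10% FBS were held at a fixed degrader concentration and harvested over time up to 24 h. Lysates in Laemmli buffer were blotted for ALK fusion protein, p-ALK Y1507 and p-STAT3 Y705, with GAPDH as the loading reference.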

Data set [11] has the same target. The experiment in a line: Induction of CRL4/CRBN ubiquitin ligase-mediated EML4-ALK fusion protein degradation assessed as inhibition of ALK autophosphorylation at Y1507 residue in human NCI-H2228 cells at 60 nM after 8 to 24 hrs by Western blot analysis. In kind it is cell-based. The method in brief:
as §2

Data set [12] has as its target T3, Protein cereblon/ALK tyrosine kinase receptor/Nucleophosmin (Homo sapiens). The data set can be described thus: Induction of CRL4/CRBN ubiquitin ligase-mediated NPM-ALK fusion protein degradation in human SU-DHL1 cells pretreated with MLN4924 for 2 hrs followed by compound addition at 100 nM and measured after 6 hrs by Western blot analysis. In kind it is cell-based.

The target is the same in data set [13]. The experiment in a line: Induction of CRL4/CRBN ubiquitin ligase-mediated NPM-ALK fusion protein degradation in human SU-DHL1 cells pretreated with MG-132 for 2 hrs followed by compound addition at 100 nM and measured after 6 hrs by Western blot analysis. Type of data set: cell-based.
The target is the same in data set [14]. The experiment in a line: Induction of CRL4/CRBN ubiquitin ligase-mediated NPM-ALK fusion protein degradation in human SU-DHL1 cells pretreated with pomalidomide for 2 hrs followed by compound addition at 100 nM and measured after 6 hrs by Western blot analysis. In kind it is cell-based.
For data set [15], the target named is T1, ALK tyrosine kinase receptor. The data set can be described thus: Inhibition of ALK autophosphorylation at Y1507 residue in human SU-DHL1 cells pretreated with MG-132 for 2 hrs followed by compound addition at 100 nM and measured after 6 hrs by Western blot analysis. Type of data set: cell-based.
For data set [16] the target is unchanged. The experiment in a line: Inhibition of ALK autophosphorylation at Y1507 residue in human SU-DHL1 cells pretreated with MLN4924 for 2 hrs followed by compound addition at 100 nM and measured after 6 hrs by Western blot analysis. In kind it is cell-based.
Data set [17] has the same target. The data set can be described thus: Inhibition of ALK autophosphorylation at Y1507 residue in human SU-DHL1 cells pretreated with pomalidomide for 2 hrs followed by compound addition at 100 nM and measured after 6 hrs by Western blot analysis. In kind it is cell-based.
The target in data set [18] is T3, Protein cereblon/ALK tyrosine kinase receptor/Nucleophosmin (Homo sapiens). The data set can be described thus: Induction of CRL4/CRBN ubiquitin ligase-mediated NPM-ALK fusion protein degradation in human SU-DHL1 cells pretreated with ceritinib for 2 hrs followed by compound addition at 100 nM and measured after 6 hrs by Western blot analysis. Type of data set: cell-based.

Data set [19] has the same target. The experiment in a line: Induction of CRL4/CRBN ubiquitin ligase-mediated NPM-ALK fusion protein degradation in human SU-DHL1 cells pretreated at 100 nM for 2 hrs followed by compound washout and measured after 8 hrs by Western blot analysis. Type of data set: cell-based. The method in brief:
(§3)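 Washout in SU-DHL-1 cells: DMSO or 100 nM compound for 2 h, then a PBS wash and incubation in fresh medium for the indicated times. Lysates were immunoblotted for NPM-ALK, p-ALK Y1507 and p-STAT3 Y705, with GAPDH as the reference.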

Data set [20] shares this target. The data set can be described thus: Induction of CRL4/CRBN ubiquitin ligase-mediated NPM-ALK fusion protein degradation in human SU-DHL1 cells assessed as inhibition of ALK autophosphorylation at Y1507 residue pretreated at 100 nM for 2 hrs followed by compound washout and measured after 8 hrs by Western blot analysis. In kind it is cell-based. The method in brief: as §3

For data set [21] the target is unchanged. The data set can be described thus: Induction of CRL4/CRBN ubiquitin ligase-mediated NPM-ALK fusion protein degradation in human SU-DHL1 cells assessed as reduction in STAT3 phosphorylation at Y705 residue pretreated at 100 nM for 2 hrs followed by compound washout and measured after 8 hrs by Western blot analysis. Type of data set: cell-based. The method in brief:
as §3

A further data set concerns Mus musculus. The data set can be described thus: Toxicity in Swiss Albino mouse assessed as drug tolerability at 50 mg/kg, ip. Type of data set: organism-based. Particulars: in vivo. A digest of the protocol: (§4)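 Male Swiss Albino mice received a single 50 mg/kg intraperitoneal dose, with clinical signs monitored. Plasma was sampled at 30 min, 1, 2, 4, 8 and 12 h post dose. Values are the average of 3 animals ± SD.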

Data set [22] is described as follows: Plasma concentration in Swiss Albino mouse at 50 mg/kg, ip after 2 hrs. Type of data set: ADME, organism-based. A digest of the protocol:
as §4

Data set [23] in a line: Plasma concentration in Swiss Albino mouse at 50 mg/kg, ip after 12 hrs. Type of data set: ADME, organism-based. The method in brief:
as §4

Data set [24] has as its target T2, Protein cereblon/ALK tyrosine kinase receptor/Echinoderm microtubule-associated protein-like 4 (Homo sapiens). The data set can be described thus: Induction of CRL4/CRBN ubiquitin ligase-mediated EML4-ALK fusion protein degradation in human NCI-H2228 cells assessed as reduction in STAT3 phosphorylation at Y705 residue at 60 nM after 8 to 24 hrs by Western blot analysis. In kind it is cell-based. A digest of the protocol: as §2

`Cc1cc(Nc2ncc(Cl)c(Nc3ccccc3S(=O)(=O)C(C)C)n2)c(OC(C)C)cc1C1CCN(CC(=O)NCCOCCOCCOCCOCCOCCNc2cccc3c2C(=O)N(C2CCC(=O)N(C)C2=O)C3=O)CC1` (configuration not stated) had a Kd in data set [1] of 54 nM. For the same compound, the “growth inhibition (GI)” value with SU-DHL-1 [2] and in the data set on NCI-H2228 was “inactive” throughout.
In the case of `Cc1cc(Nc2ncc(Cl)c(Nc3ccccc3S(=O)(=O)C(C)C)n2)c(OC(C)C)cc1C1CCN(CC(=O)NCCNc2cccc3c2C(=O)N(C2CCC(=O)NC2=O)C3=O)CC1` (configuration not stated), the inhibition entry was “Dose-dependent effect” in [3], “Dose-dependent effect” in data set [4], over 90% in [7] and over 90% in data set [8]. Besides, the Activity result in [5] is “Dose-dependent effect”; in data set [6], over 90%; with SU-DHL-1 [9], “Toxic”; in the data set on Mus musculus it was “Non-Toxic”. The result in data set [10], in [11], in [18] and in [24] was Active. Also, the result in data set [12], in data set [13], in data set [14], in [19], in data set [20] and in data set [21] was inactive. Besides, the inhibition entry in data set [15], in [16] and in data set [17] was “Active” throughout. Besides, in the data set with NCI-H2228, the IC50 is 33 nM. For the same compound, the concentration at 2 h in data set [22] amounted to 3000 nM. Moreover, the concentration at 12 h in [23] stood at 340 nM.
In turn, `Cc1cc(Nc2ncc(Cl)c(Nc3ccccc3S(=O)(=O)C(C)C)n2)c(OC(C)C)cc1C1CCN(CC(=O)NCCNc2cccc3c2C(=O)N(C2CCC(=O)N(C)C2=O)C3=O)CC1` (configuration not stated) displayed a Kd in data set [1] of 78 nM. In addition, the “growth inhibition (GI)” value in the data set on SU-DHL-1 [2] and in the data set with NCI-H2228 was “inactive” each time.
In the case of `Cc1cc(Nc2ncc(Cl)c(Nc3ccccc3S(=O)(=O)C(C)C)n2)c(OC(C)C)cc1C1CCNCC1` [CERITINIB], the Activity result with SU-DHL-1 [9] is “Toxic”.
For `Cc1cc(Nc2ncc(Cl)c(Nc3ccccc3S(=O)(=O)C(C)C)n2)c(OC(C)C)cc1C1CCN(CC(=O)NCCOCCOCCOCCOCCOCCNc2cccc3c2C(=O)N(C2CCC(=O)NC2=O)C3=O)CC1` (configuration not stated), the inhibition result was “Dose-dependent effect” in data set [3], “Dose-dependent effect” in [4], over 90% in [7] and over 90% in [8]. Moreover, the Activity result in data set [5] was “Dose-dependent effect”; in [6], over 90%; in the data set with SU-DHL-1 [9] it was “Toxic”. Further, the outcome in data set [10], in data set [11], in [18] and in [24] was Active. Also, the outcome in data set [12], in data set [13], in data set [14], in data set [19], in [20] and in data set [21] was inactive. The inhibition result in [15], in data set [16] and in [17] was “Active” in each case. This compound displayed an IC50 in the data set on NCI-H2228 of 46 nM.

As a reminder, the Kd is the constant that tells how readily two partners part at equilibrium. The term inhibition denotes the drop in the measured response relative to a control, in per cent. As a reminder, the IC50 is the concentration needed to halve the response being measured.
